Experimental data reported in ChEMBL document CHEMBL3232980, “Studies on the antiproliferative effects of tropolone derivatives in Jurkat T-lymphocyte cells” (2014).
Active and inactive are the calls of the source. The rule behind the calls is not given here.

What was measured:
Jurkat [1] = assay: Cell cycle arrest in human Jurkat cells assessed as accumulation at S-phase at 10 uM after 12 hrs by propidium iodide staining-based flow cytometric analysis (reference value: 19.5%); type: functional
Jurkat [2] = assay: Induction of apoptosis in human Jurkat cells assessed as caspase 3/7 activation at 10 uM after 48 hrs by luminescence assay (reference value: 109,510 +/- 4710.453 no unit); type: functional
Jurkat [3] = assay: Cell cycle arrest in human Jurkat cells assessed as accumulation at G1-phase at 10 uM after 36 hrs by propidium iodide staining-based flow cytometric analysis (reference value: 59.10%); type: functional
Jurkat [4] = assay: Cell cycle arrest in human Jurkat cells assessed as accumulation at G1-phase at 10 uM after 24 hrs by propidium iodide staining-based flow cytometric analysis (reference value: 60.90%); type: functional
Jurkat [5] = assay: Cell cycle arrest in human Jurkat cells assessed as accumulation at G2/M-phase at 10 uM after 24 hrs by propidium iodide staining-based flow cytometric analysis (reference value: 14.30%); type: functional
Jurkat [6] = assay: Induction of apoptosis in human Jurkat cells assessed as early apoptotic cells at 10 uM after 24 hrs by annexin V-FITC/propidium iodide staining-based FACS flow cytometric analysis (reference value: 0.32%); type: functional
Procedure, shortened: (§1)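 About 1 × 10^6 log-phase Jurkat cells treated in 6-well plates; untreated controls. Cells washed in cold PBS and resuspended in annexin-binding buffer (10 mM HEPES, 140 mM NaCl, 2.5 mM CaCl2, pH 7.4). Stained with FITC-annexin V plus propidium iodide, then gated by flow cytometry: live (AnnV−/PI−), early apoptotic (AnnV+/PI−), late apoptotic/necrotic (AnnV+/PI+).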

Jurkat [7] = assay: Induction of apoptosis in human Jurkat cells assessed as caspase 8 responsive cells level at 10 uM after 24 hrs by FACS flow cytometric analysis (reference value: 0.32%); type: functional
Jurkat [8] = assay: Cell cycle arrest in human Jurkat cells assessed as accumulation at G2/M-phase at 10 uM after 36 hrs by propidium iodide staining-based flow cytometric analysis (reference value: 14.20%); type: functional
Jurkat [9] = assay: Cell cycle arrest in human Jurkat cells assessed as accumulation at S-phase at 10 uM after 24 hrs by propidium iodide staining-based flow cytometric analysis (reference value: 20.90%); type: functional
Jurkat [10] = assay: Cell cycle arrest in human Jurkat cells assessed as accumulation at G0/G1-phase at 10 uM after 36 hrs by propidium iodide staining-based flow cytometric analysis (reference value: 1.80%); type: functional
Jurkat [11] = assay: Cell cycle arrest in human Jurkat cells assessed as accumulation at G1-phase at 10 uM after 12 hrs by propidium iodide staining-based flow cytometric analysis (reference value: 65%); type: functional
Jurkat [12] = assay: Induction of apoptosis in human Jurkat cells assessed as caspase 3/7 activation at 10 uM after 24 hrs by luminescence assay (reference value: 136,627 +/- 31846.96 no unit); type: functional
Jurkat [13] = assay: Cell cycle arrest in human Jurkat cells assessed as accumulation at G0/G1-phase at 10 uM after 24 hrs by propidium iodide staining-based flow cytometric analysis (reference value: 2.39%); type: functional
Jurkat [14] = assay: Induction of apoptosis in human Jurkat cells assessed as cell death at 10 uM after 24 hrs by annexin V-FITC/propidium iodide staining-based FACS flow cytometric analysis (reference value: 0.348%); type: functional
Procedure, shortened: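 ~1×10^6 log-phase Jurkat cells (RPMI 1640, 10% FBS, pen/strep, L-glutamine) treated in 6-well plates; untreated wells as controls. Cells washed in cold PBS and resuspended in annexin-binding buffer (10 mM HEPES, 140 mM NaCl, 2.5 mM CaCl2, pH 7.4). Stained with fluorescein-annexin V plus PI and read by flow cytometry. Gates: live A−/PI−, early apoptotic A+/PI−, late apoptotic/necrotic A+/PI+.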

Jurkat [15] = assay: Induction of apoptosis in human Jurkat cells assessed as caspase 3/7 activation at 10 uM after 12 hrs by luminescence assay (reference value: 69,935 +/- 7003.63 no unit); type: functional
Jurkat [16] = assay: Cell cycle arrest in human Jurkat cells assessed as accumulation at G0/G1-phase at 10 uM after 12 hrs by propidium iodide staining-based flow cytometric analysis (reference value: 4.16%); type: functional
Jurkat [17] = assay: Induction of apoptosis in human Jurkat cells assessed as viable cells at 10 uM after 24 hrs by annexin V-FITC/propidium iodide staining-based FACS flow cytometric analysis (reference value: 99.3%); type: functional; conditions: read-out: Activity; procedure, shortened: as §1
Jurkat [18] = assay: Cell cycle arrest in human Jurkat cells assessed as accumulation at G2/M-phase at 10 uM after 12 hrs by propidium iodide staining-based flow cytometric analysis (reference value: 10%); type: functional
Jurkat [19] = assay: Induction of apoptosis in human Jurkat cells assessed as late apoptotic cells at 10 uM after 24 hrs by annexin V-FITC/propidium iodide staining-based FACS flow cytometric analysis (reference value: 0.0401%); type: functional; procedure, shortened: as §1
Jurkat [20] = assay: Cell cycle arrest in human Jurkat cells assessed as accumulation at S-phase at 10 uM after 36 hrs by propidium iodide staining-based flow cytometric analysis (reference value: 23%); type: functional
Jurkat [21] = assay: Induction of apoptosis in human Jurkat cells assessed as caspase 3/7 activation at 10 uM after 6 hrs by luminescence assay (reference value: 59,417 +/- 10002.74 no unit); type: functional
[22] = target: T1, Histone deacetylase (Homo sapiens) (UniProt Q13547+O15379+Q9UBN7+Q92769+Q9UQL6+Q8WUI4+Q9BY41+Q96DB2+P56524+Q9UKV0+Q969S8); conditions: Jurkat, at 10 µM
[23] = target: T1, Histone deacetylase (Homo sapiens); conditions: Jurkat
[24] = target: T1, Histone deacetylase (Homo sapiens); conditions: Jurkat; remark: listed apart in the source
Jurkat [25] = assay: Increase in p21 protein expression in human Jurkat cells at 10 to 50 uM after 24 hrs by FACS flow cytometric analysis; type: functional, cell-based
Procedure, shortened: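 Jurkat cells (~1 × 10^6, log phase) treated 24 h at 10 or 50 µM; no-inhibitor controls. Fixed in 4% PFA for 20 min, held overnight at 4°C in 5% BSA/PBS, permeabilized with 0.5% Triton X-100, blocked with 10% goat serum. Stained with anti-p21 (1:100) and FITC secondary (1:1000). Read-out was geometric mean fluorescence intensity by flow cytometry.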

Jurkat [26] = assay: Increase in p21 mRNA level in human Jurkat cells at 10 to 50 uM after 24 hrs by quantitative RT-PCR analysis; type: functional, cell-based
Procedure, shortened: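 Roughly 5 × 10^6 Jurkat cells treated 24 h at 10 and 50 µM; untreated cells served as controls. RNA extracted with Trizol, and 2 µg reverse-transcribed. p21 and beta-actin quantified by TaqMan real-time PCR, run in triplicate.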

Structure (SMILES)	Activity (Jurkat [1]) [%]	RLU (Jurkat [2])	Activity (Jurkat [3]) [%]	Activity (Jurkat [4]) [%]	Activity (Jurkat [5]) [%]	Activity (Jurkat [6]) [%]	Activity (Jurkat [7]) [%]	Activity (Jurkat [8]) [%]	Activity (Jurkat [9]) [%]	Activity (Jurkat [10]) [%]	Activity (Jurkat [11]) [%]	RLU (Jurkat [12])	Activity (Jurkat [13]) [%]	Activity (Jurkat [14]) [%]	RLU (Jurkat [15])	Activity (Jurkat [16]) [%]	viability at 10 µM (Jurkat [17]) [%]	Activity (Jurkat [18]) [%]	Activity (Jurkat [19]) [%]	Activity (Jurkat [20]) [%]	other results
O=C(CCCCCCC(=O)Nc1ccccc1)NO [VORINOSTAT]	31.6	95463	6.9	7.46	12.3	35.9	35.9	14.9	19.9	60.8	25.9	125484	48.9	1.03	157988	20.4	62.6	19.7	0.412	15.6	RLU (Jurkat [21]): 53518
O=c1cc(-c2ccccc2)cccc1O	10.2	71048	65.9	66.5	2.58	0.4	0.4	4.35	15.8	13.4	71.5	80438	13.9	0.186	110650	16.3	99.4	1.25	0.0285	14.6	inhibition [22]: inactive; Flu intensity [23]: 24; Flu intensity [24]: 2.12; RLU (Jurkat [21]): 73949
O=c1c(O)ccccc1-c1ccccc1	11.1	105357	64.2	70.2	1.81	0.434	0.43	2.97	13.3	18.5	64.3	76948	13.9	0.513	97513	22.3	98.9	1.39	0.158	13.3	inhibition [22]: inactive; Flu intensity [23]: 24.6; Flu intensity [24]: 13.7; Activity (Jurkat [25]): Active; Activity (Jurkat [26]): inactive; RLU (Jurkat [21]): 88661
